Laboratory results published in PubChem BioAssay.
Active and inactive are the calls of the source.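 Rule for the calls, unless noted: active = visual image review flags a hit and inhibition of aggregation exceeds 20%; inconclusive = visual hit but inhibition at or below 20%; inactive = no hit on visual image review.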

What was measured:
[1] = inhibitors of TNFa-induced NFkB p65 translocation, primary screen, imaging, HUVEC, MLSMR starter and 10KST1 sets (AID 438;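 active = inhibition above 20% together with a positive visual image hit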;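 note: compound added about 3h40 before a 20 min TNFalpha stimulation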;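 for inhibition: signal is the nuclear over cytoplasmic p65 intensity ratio per well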); conditions: HUVEC TNFa-induced p65 nuclear translocation; cell count: measured here: nuclei count (cytotoxicity indicator), at 2.08 µM; inhibition: at 2 µM, stronger effect = higher value, 0% TNFa-plus-vehicle, 100% no-TNFa wells
[2] = inhibitors of mutant huntingtin aggregation, primary screen, imaging, exon1htt(103Q)mCFP cells, high-content imaging (AID 483); conditions: exon1htt(103Q)mCFP cell line, aggregate imaging, at 2 µM; inhibition of aggregation: stronger effect = higher value; nuclei count: measured here: cell count, toxicity;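 note: compound exposure lasted 3 days before fixation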;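 for nuclei count: percent of the per-plate median nuclei count of sample wells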
[3] = inhibitors of E-selectin induction by TNFa, primary screen, imaging, HUVEC, immunofluorescence, MLSMR starter and 10KST1 sets (AID 487;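 active = visually confirmed hit in the image check and inhibition above 20%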;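 for inhibition: signal is fraction of cell area covered by stained E-selectin grains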;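 for nuclei count: 100% = median nuclei count of all wells on the same plate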); conditions: HUVEC TNFalpha-induced E-selectin immunofluorescence imaging, at 2 µM; inhibition: stronger effect = higher value; nuclei count: measured here: cell number, toxicity
[4] = molecular target: Voltage-gated potassium channel subunit beta-2 (Rattus norvegicus) (UniProt P62483); test: KvBeta enzyme negative modulators, primary screen, biochemical, NADPH fluorescence (AID 622;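 active = fluorescence slope higher than the sample average by over 3 SD, cut at about -0.22 in these data, passing the limit was not always enough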;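 note: slope of raw intensity against log time taken from 70 to 1610 s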); conditions: recombinant KvBeta, 4-cyanobenzaldehyde reduction, at 10 µM, stronger effect = higher value
[5] = molecular target: Voltage-gated potassium channel subunit beta-2 (Rattus norvegicus) (UniProt P62483); test: KvBeta positive modulators, primary screen, biochemical, NADPH fluorescence (AID 623;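 active = NADPH fluorescence slope more negative than the mean of all samples by about 3 SD, 99.7% confidence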;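 note: fluorescence intensity change per second fitted from 20 to 320 s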); conditions: Recombinant KvBeta, NADPH fluorescence decrease slope, 10 min; at 10 µM; stronger effect = lower value
[6] = molecular target: Alpha-2C adrenergic receptor (Homo sapiens) (UniProt P18825); test: modulators of alpha2C/GIRK thallium flux, primary screen, cell-based, HEK293 alpha2C/GIRK1/2 (AID 624;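 active = fluorescence slope after compound addition differing from the mean of all screened samples at 99.7% confidence, in either direction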;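 note: slope of fluorescence ratio to pre-addition baseline per second over 15 to 24 s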); conditions: thallium flux BTC fluorescence, at 10 µM, actives lie on both sides
[7] = inhibitors of larval lipid processing in zebrafish, primary screen, whole organism, PED6 fluorescence, gall bladder and intestine (AID 686;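 active = a full or partial loss of lipid-probe fluorescence in the fish gall bladder, intestine or both, judged by eye; inactive = no fluorescence loss, or compound toxic to the fish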;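 note: larvae 5 to 7 days old with five fish per well; signal comes from phospholipase A2 cleavage of quenched PED6 carried via bile; overnight exposure to compound and PED6 before scoring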); conditions: Zebrafish larvae PED6 lipid processing, fluorescence scoring; screened at 20 µM (by protocol)
Outline: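 Test system – live zebrafish larvae aged 5-7 days, whole organism · Buffer or medium – E3 fish medium · Reagent – quenched phospholipase substrate PED6, 100 nM final, ingested by larvae · Doses – 20 µM single dose · Incubation – overnight compound and PED6 incubation · Technique – visual fluorescence microscopy scoring of gall bladder, gut · Read-out basis – visual per-well fluorescence inhibition score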

[8] = inhibitors of Sendai virus-induced IRF3 signaling, primary screen, TLR/RLR signaling modifier project, cell-based, Sendai virus stimulus, luciferase, 10K MLSCN set (AID 602276;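 active = inhibition at or above 50% at 10 µM; inactive = inhibition below 50%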;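 note: firefly luciferase from ISG56 promoter only with Renilla not read in this screen; 0% = Sendai virus plus DMSO and 100% = medium plus DMSO without virus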); conditions: HEK293 RL24 IRF3 luciferase reporter, at 10 µM, stronger effect = higher value
[9] = inhibitors of poly I:C-induced TLR3 signaling, primary screen, cell-based, poly I:C stimulus, luciferase, 10K MLSCN set (AID 602277;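 active = inhibition of the reporter signal at or above 50%; inactive = inhibition below 50%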); conditions: HEK293-TLR3 RL24 IRF3 luciferase reporter, at 10 µM, stronger effect = higher value

Alpha-2C adrenergic receptor (Homo sapiens), sequence (P18825 whole entry, looked up): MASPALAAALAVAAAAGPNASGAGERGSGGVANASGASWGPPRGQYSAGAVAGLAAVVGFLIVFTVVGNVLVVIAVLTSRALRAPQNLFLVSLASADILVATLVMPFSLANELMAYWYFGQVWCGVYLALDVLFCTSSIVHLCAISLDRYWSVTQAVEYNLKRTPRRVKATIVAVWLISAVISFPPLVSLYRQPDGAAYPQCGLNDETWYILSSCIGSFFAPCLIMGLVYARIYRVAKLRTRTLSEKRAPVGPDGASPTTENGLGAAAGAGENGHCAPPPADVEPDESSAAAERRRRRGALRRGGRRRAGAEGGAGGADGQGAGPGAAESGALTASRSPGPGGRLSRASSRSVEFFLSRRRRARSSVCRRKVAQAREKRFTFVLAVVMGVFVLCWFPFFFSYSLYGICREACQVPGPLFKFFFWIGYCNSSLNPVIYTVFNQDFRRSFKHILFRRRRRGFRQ
Voltage-gated potassium channel subunit beta-2 (Rattus norvegicus), sequence (P62483 whole entry, looked up): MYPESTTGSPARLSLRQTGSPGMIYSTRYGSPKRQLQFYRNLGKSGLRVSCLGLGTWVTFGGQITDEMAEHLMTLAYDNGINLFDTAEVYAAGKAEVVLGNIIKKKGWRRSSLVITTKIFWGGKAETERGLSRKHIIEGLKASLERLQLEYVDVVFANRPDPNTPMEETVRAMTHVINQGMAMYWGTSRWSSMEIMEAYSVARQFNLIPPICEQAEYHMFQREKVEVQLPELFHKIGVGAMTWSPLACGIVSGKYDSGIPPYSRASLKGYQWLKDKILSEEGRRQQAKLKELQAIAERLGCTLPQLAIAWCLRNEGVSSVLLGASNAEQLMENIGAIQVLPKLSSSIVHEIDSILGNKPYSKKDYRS

COc1cccc(N2CCN(CC(=O)c3c[nH]c4ccc(OC)cc34)CC2C)c1 (stereo not drawn)
cell count [1]: 508 | inhibition [1]: -6.7% (inactive) | inhibition of aggregation [2]: 6% (inactive) | nuclei count [2]: 85.4% | inhibition [3]: -36.3% (inactive) | nuclei count [3]: 103% | fluorescence slope [4]: -0.368 (inactive) | NADPH fluorescence slope [5]: -3.9e-05 (inactive) | slope [6]: 0.00529 (inactive) | outcome [7]: inactive | inhibition [8]: 12.4% (inactive) | inhibition [9]: 16% (inactive)

O=P(CCNCc1ccco1)(c1ccccc1)c1ccccc1
cell count [1]: 322 | inhibition [1]: 9.5% (inactive) | inhibition of aggregation [2]: -14.2% (inactive) | nuclei count [2]: 107% | inhibition [3]: 1.5% (inactive) | nuclei count [3]: 112% | fluorescence slope [4]: -0.382 (inactive) | NADPH fluorescence slope [5]: -2.4e-05 (inactive) | slope [6]: 0.00716 (inactive) | outcome [7]: inactive | inhibition [8]: 139% (active) | inhibition [9]: 91.3% (active)

COC(=O)C1=C(C)N(Cc2ccco2)C(=O)C1
cell count [1]: 302 | inhibition [1]: 0.7% (inactive) | inhibition of aggregation [2]: 26.2% (inactive) | nuclei count [2]: 99.6% | inhibition [3]: -12.5% (inactive) | nuclei count [3]: 101% | fluorescence slope [4]: -0.42 (inactive) | NADPH fluorescence slope [5]: -3.5e-05 (inactive) | slope [6]: 0.00527 (inactive) | outcome [7]: inactive | inhibition [8]: 8.55% (inactive) | inhibition [9]: 8.79% (inactive)

O=C1c2ccccc2NC(c2cccc(F)c2)N1Cc1ccco1 (stereo not drawn)
cell count [1]: 586 | inhibition [1]: -32.4% (inactive) | inhibition of aggregation [2]: 10.2% (inactive) | nuclei count [2]: 106% | inhibition [3]: -0.5% (inactive) | nuclei count [3]: 107% | fluorescence slope [4]: -0.308 (inactive) | NADPH fluorescence slope [5]: -2.7e-05 (inactive) | slope [6]: 0.00344 (inactive) | outcome [7]: inactive | inhibition [8]: 16.4% (inactive) | inhibition [9]: 17.8% (inactive)

O=S(=O)(Nn1cnnc1)c1ccccc1Cl
cell count [1]: 647 | inhibition [1]: 4.3% (inactive) | inhibition of aggregation [2]: -12.3% (inactive) | nuclei count [2]: 99% | inhibition [3]: 45.5% (inactive) | nuclei count [3]: 81.7% | fluorescence slope [4]: -0.402 (inactive) | NADPH fluorescence slope [5]: -8.6e-06 (inactive) | slope [6]: 0.00434 (inactive) | outcome [7]: inactive | inhibition [8]: -7.35% (inactive) | inhibition [9]: -10.4% (inactive)

Cc1cc(C)cc(N2C(=O)C3C4C=CC(C4)C3C2=O)c1 (stereo not drawn)
cell count [1]: 643 | inhibition [1]: -4.8% (inactive) | inhibition of aggregation [2]: -4.9% (inactive) | nuclei count [2]: 98.2% | inhibition [3]: 28% (inactive) | nuclei count [3]: 99.1% | fluorescence slope [4]: -0.451 (inactive) | NADPH fluorescence slope [5]: -4.1e-05 (inactive) | slope [6]: 0.00599 (inactive) | outcome [7]: inactive | inhibition [8]: 13.3% (inactive) | inhibition [9]: 14.4% (inactive)

CCC(=O)Nc1nn(C)c2nc3c(C)cccc3cc12
cell count [1]: 724 | inhibition [1]: -9% (inactive) | inhibition of aggregation [2]: 27.6% (inactive) | nuclei count [2]: 87.7% | inhibition [3]: -53.9% (inactive) | nuclei count [3]: 102% | fluorescence slope [4]: -0.281 (inactive) | NADPH fluorescence slope [5]: -6.4e-06 (inactive) | slope [6]: 0.00513 (inactive) | outcome [7]: inactive | inhibition [8]: -2.08% (inactive) | inhibition [9]: -4.15% (inactive)

O=C(c1nn2cccnc2c1Cl)N1CCN(c2ccccc2)CC1
cell count [1]: 344 | inhibition [1]: 3.6% (inactive) | inhibition of aggregation [2]: -7.7% (inactive) | nuclei count [2]: 80.1% | inhibition [3]: -45.6% (inactive) | nuclei count [3]: 94.5% | fluorescence slope [4]: -0.424 (inactive) | NADPH fluorescence slope [5]: -2.5e-05 (inactive) | slope [6]: 0.00475 (inactive) | outcome [7]: inactive | inhibition [8]: 11.4% (inactive) | inhibition [9]: 1.58% (inactive)

COc1cccc(C2C(C(=O)c3cccs3)=C(O)C(=O)N2CCCn2ccnc2)c1OC (stereo not drawn)
cell count [1]: 406 | inhibition [1]: -2% (inactive) | inhibition of aggregation [2]: 12.6% (inactive) | nuclei count [2]: 96.7% | inhibition [3]: -168% (inactive) | nuclei count [3]: 106% | fluorescence slope [4]: -0.341 (inactive) | NADPH fluorescence slope [5]: -6.6e-05 (inactive) | slope [6]: 0.0053 (inactive) | outcome [7]: inactive | inhibition [8]: 8.13% (inactive) | inhibition [9]: 7.94% (inactive)

O=C(NCc1cccs1)c1cc2c(s1)CS(=O)(=O)C2
cell count [1]: 618 | inhibition [1]: -3% (inactive) | inhibition of aggregation [2]: -17.1% (inactive) | nuclei count [2]: 101% | inhibition [3]: -42.8% (inactive) | nuclei count [3]: 113% | fluorescence slope [4]: -0.32 (inactive) | NADPH fluorescence slope [5]: -4.2e-06 (inactive) | slope [6]: 0.00763 (inactive) | outcome [7]: inactive | inhibition [8]: 23.3% (inactive) | inhibition [9]: 87% (active)

COc1ccccc1CNC(=O)C(C)NS(=O)(=O)c1ccccc1 (stereo not drawn)
cell count [1]: 295 | inhibition [1]: -11.3% (inactive) | inhibition of aggregation [2]: -13.2% (inactive) | nuclei count [2]: 107% | inhibition [3]: -11.2% (inactive) | nuclei count [3]: 78% | fluorescence slope [4]: -0.406 (inactive) | NADPH fluorescence slope [5]: 2.3e-06 (inactive) | slope [6]: 0.00647 (inactive) | outcome [7]: inactive | inhibition [8]: -0.773% (inactive) | inhibition [9]: 1.85% (inactive)

CCOc1ccccc1C1N(c2ccc(F)cc2)C(=O)C2CCCN21 (stereo not drawn)
cell count [1]: 465 | inhibition [1]: -0.3% (inactive) | inhibition of aggregation [2]: -10.1% (inactive) | nuclei count [2]: 103% | inhibition [3]: 45.7% (inactive) | nuclei count [3]: 91.5% | fluorescence slope [4]: -0.349 (inactive) | NADPH fluorescence slope [5]: -4.9e-05 (inactive) | slope [6]: 0.00484 (inactive) | outcome [7]: inactive | inhibition [8]: 13.2% (inactive) | inhibition [9]: 17.1% (inactive)

CC12CCC(C(=O)N3CCN(C(=O)C45CCC(C)(C(=O)O4)C5(C)C)CC3)(OC1=O)C2(C)C
cell count [1]: 575 | inhibition [1]: -8.7% (inactive) | inhibition of aggregation [2]: -6.1% (inactive) | nuclei count [2]: 108% | inhibition [3]: -42.4% (inactive) | nuclei count [3]: 140% | fluorescence slope [4]: -0.391 (inactive) | NADPH fluorescence slope [5]: -7.7e-05 (inactive) | slope [6]: 0.00544 (inactive) | outcome [7]: inactive | inhibition [8]: -54.1% (inactive) | inhibition [9]: 99.3% (active)

COC(=O)c1sccc1NC(=O)c1ccco1
cell count [1]: 474 | inhibition [1]: -11.9% (inactive) | inhibition of aggregation [2]: 8.2% (inactive) | nuclei count [2]: 90.7% | inhibition [3]: 19.6% (inactive) | nuclei count [3]: 89.7% | fluorescence slope [4]: -0.44 (inactive) | NADPH fluorescence slope [5]: -3.5e-05 (inactive) | slope [6]: 0.00438 (inactive) | outcome [7]: active; weak signal in gallbladder only | inhibition [8]: 2.56% (inactive) | inhibition [9]: -4.04% (inactive)
